The source made the active and inactive calls.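 Rule for the calls, unless noted: active = inhibition at or above 50% at 10 µM; inactive = inhibition below 50%.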
Key:
[1] = inhibitors of TNFa-induced NFkB p65 translocation, primary screen, imaging, HUVEC, MLSMR starter and 10KST1 sets (AID 438;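 active = inhibition above 20% together with a positive visual image hit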;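 note: compound added about 3h40 before a 20 min TNFalpha stimulation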;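 for inhibition: signal is the nuclear over cytoplasmic p65 intensity ratio per well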); conditions: HUVEC TNFa-induced p65 nuclear translocation; cell count: measured here: nuclei count (cytotoxicity indicator), at 2.08 µM; inhibition: at 2 µM, stronger effect = higher value, 0% TNFa-plus-vehicle, 100% no-TNFa wells
[2] = reduction of polyQ htt aggregates in cells – imaging, exon1htt(103Q)mCFP cells, high-content imaging, primary screen (AID 483;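 active = visual image review flags a hit and inhibition of aggregation exceeds 20%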;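 note: compound exposure lasted 3 days before fixation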;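 for nuclei count: percent of the per-plate median nuclei count of sample wells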); conditions: exon1htt(103Q)mCFP cell line, aggregate imaging, at 2 µM; inhibition of aggregation: stronger effect = higher value; nuclei count: measured here: cell count, toxicity
[3] = endothelial E-selectin expression blockers – imaging, HUVEC, immunofluorescence, MLSMR starter and 10KST1 sets, primary screen (AID 487;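 active = visually confirmed hit in the image check and inhibition above 20%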;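 for inhibition: signal is fraction of cell area covered by stained E-selectin grains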;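 for nuclei count: 100% = median nuclei count of all wells on the same plate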); conditions: HUVEC TNFalpha-induced E-selectin immunofluorescence imaging, at 2 µM; inhibition: stronger effect = higher value; nuclei count: measured here: cell number, toxicity
[4] = molecular target: Voltage-gated potassium channel subunit beta-2 (Rattus norvegicus) (UniProt P62483); test: inhibitors of rat Kvbeta2 reductase activity – biochemical, NADPH fluorescence, primary screen (AID 622;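 active = fluorescence slope higher than the sample average by over 3 SD, cut at about -0.22 in these data, passing the limit was not always enough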;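 note: slope of raw intensity against log time taken from 70 to 1610 s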); conditions: recombinant KvBeta, 4-cyanobenzaldehyde reduction, at 10 µM, stronger effect = higher value
[5] = molecular target: Voltage-gated potassium channel subunit beta-2 (Rattus norvegicus) (UniProt P62483); test: enhancers of rat Kvbeta2 NADPH turnover – biochemical, NADPH fluorescence, primary screen (AID 623;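 active = NADPH fluorescence slope more negative than the mean of all samples by about 3 SD, 99.7% confidence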;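 note: fluorescence intensity change per second fitted from 20 to 320 s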); conditions: Recombinant KvBeta, NADPH fluorescence decrease slope, 10 min; at 10 µM; stronger effect = lower value
[6] = molecular target: Alpha-2C adrenergic receptor (Homo sapiens) (UniProt P18825); test: compounds altering alpha2C-coupled GIRK flux – cell-based, HEK293 alpha2C/GIRK1/2, thallium flux, primary screen (AID 624;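 active = fluorescence slope after compound addition differing from the mean of all screened samples at 99.7% confidence, in either direction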;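 note: slope of fluorescence ratio to pre-addition baseline per second over 15 to 24 s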); conditions: thallium flux BTC fluorescence, at 10 µM, actives lie on both sides
[7] = inhibitors of larval lipid processing in zebrafish, primary screen, whole organism, PED6 fluorescence, gall bladder and intestine (AID 686;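 active = a full or partial loss of lipid-probe fluorescence in the fish gall bladder, intestine or both, judged by eye; inactive = no fluorescence loss, or compound toxic to the fish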;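 note: larvae 5 to 7 days old with five fish per well; signal comes from phospholipase A2 cleavage of quenched PED6 carried via bile; overnight exposure to compound and PED6 before scoring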); conditions: Zebrafish larvae PED6 lipid processing, fluorescence scoring; screened at 20 µM (by protocol)
Method in brief: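 Doses: 20 µM single dose. Test system: live zebrafish larvae aged 5-7 days, whole organism. Quantity: five larvae per well. Measured by: By-eye fluorescence microscopy. Reagent: ingested quenched lipid PED6 at 100 nM. Read-out: visual per-well fluorescence inhibition score. Times: overnight exposure of larvae to compound plus PED6.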

[8] = blockers of RIG-like receptor reporter activation – cell-based, Sendai virus stimulus, luciferase, 10K MLSCN set, TLR/RLR signaling modifier project, primary screen (AID 602276); conditions: HEK293 RL24 IRF3 luciferase reporter, at 10 µM, stronger effect = higher value;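 note: firefly luciferase from ISG56 promoter only with Renilla not read in this screen; 0% = Sendai virus plus DMSO and 100% = medium plus DMSO without virus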
[9] = TLR3 IRF3 reporter activation blockers – cell-based, poly I:C stimulus, luciferase, 10K MLSCN set, primary screen (AID 602277;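 active = inhibition of the reporter signal at or above 50%; inactive = inhibition below 50%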); conditions: HEK293-TLR3 RL24 IRF3 luciferase reporter, at 10 µM, stronger effect = higher value

Sequence of Voltage-gated potassium channel subunit beta-2 (Rattus norvegicus) (P62483 whole entry, looked up): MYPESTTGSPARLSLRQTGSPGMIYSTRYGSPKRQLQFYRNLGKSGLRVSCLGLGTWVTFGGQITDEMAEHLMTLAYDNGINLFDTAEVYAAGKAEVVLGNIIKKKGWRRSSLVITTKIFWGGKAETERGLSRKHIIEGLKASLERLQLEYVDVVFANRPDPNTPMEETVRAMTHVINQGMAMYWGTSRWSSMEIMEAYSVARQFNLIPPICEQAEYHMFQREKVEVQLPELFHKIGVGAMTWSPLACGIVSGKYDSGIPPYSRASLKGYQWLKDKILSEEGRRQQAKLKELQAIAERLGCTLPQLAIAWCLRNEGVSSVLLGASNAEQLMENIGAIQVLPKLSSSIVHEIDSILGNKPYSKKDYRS
Sequence of Alpha-2C adrenergic receptor (Homo sapiens) (P18825 whole entry, looked up): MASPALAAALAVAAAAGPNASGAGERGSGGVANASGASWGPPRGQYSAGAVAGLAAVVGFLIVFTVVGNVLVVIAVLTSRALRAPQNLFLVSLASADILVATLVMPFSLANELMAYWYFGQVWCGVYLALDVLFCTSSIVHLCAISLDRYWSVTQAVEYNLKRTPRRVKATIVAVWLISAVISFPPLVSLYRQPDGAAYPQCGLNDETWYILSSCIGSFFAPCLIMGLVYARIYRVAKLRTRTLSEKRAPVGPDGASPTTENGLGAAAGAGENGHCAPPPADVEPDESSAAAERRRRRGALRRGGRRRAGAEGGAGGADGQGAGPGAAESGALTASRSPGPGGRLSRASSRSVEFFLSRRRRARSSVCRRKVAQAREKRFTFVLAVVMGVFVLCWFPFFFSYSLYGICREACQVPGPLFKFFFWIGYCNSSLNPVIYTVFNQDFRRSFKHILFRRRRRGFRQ

| SMILES | cell count [1] | inhibition [1] | inhibition of aggregation [2] | nuclei count [2] | inhibition [3] | nuclei count [3] | fluorescence slope [4] | NADPH fluorescence slope [5] | slope [6] | outcome [7] | inhibition [8] | inhibition [9] |
| --- | --- | --- | --- | --- | --- | --- | --- | --- | --- | --- | --- | --- |
| O=c1c2[nH]c3ccc(Cl)cc3c2ncn1Cc1ccccn1 | 302 | -3.6% (inactive) | -30.4% (inactive) | 83.4% | -31.6% (inactive) | 107% | -0.392 (inactive) | -4.3e-05 (inactive) | 0.00522 (inactive) | inactive | -2.53% (inactive) | 5.03% (inactive) |
| Cc1ccc(S(=O)(=O)C(C#N)c2nc3ccccc3nc2OC(C)C)cc1 (centres undefined) | 493 | 0% (inactive) | -10.6% (inactive) | 103% | -79.1% (inactive) | 114% | -0.38 (inactive) | -8.6e-05 (inactive) | 0.00476 (inactive) | inactive | 9.93% (inactive) | 10.6% (inactive) |
| CC(C)(C)n1ncc2c(=O)n(CC(=O)NCc3ccccc3)cnc21 | 615 | 2.4% (inactive) | 0.5% (inactive) | 82.4% | -117% (inactive) | 104% | -0.296 (inactive) | -1.3e-05 (inactive) | 0.00536 (inactive) | inactive | -28.3% (inactive) | 69.7% (active) |
| O=C(Nc1cccc(OCC(=O)N2CCOCC2)c1)C1CCCCC1 | 428 | 4.9% (inactive) | 5.7% (inactive) | 95.1% | -22.9% (inactive) | 94.2% | -0.471 (inactive) | -5.6e-05 (inactive) | 0.0056 (inactive) | inactive | 11.4% (inactive) | 12.7% (inactive) |
| CCCCc1c(O)nc(SCC(=O)Nc2ccc3c(c2)CCC3)[nH]c1=O | 569 | -18.3% (inactive) | -3% (inactive) | 75.8% | -5.9% (inactive) | 87.2% | -0.368 (inactive) | -6.1e-05 (inactive) | 0.00495 (inactive) | inactive | 10.6% (inactive) | 7.8% (inactive) |
| Cn1c(C(=O)NCc2cccnc2)cc2sccc21 | 560 | -4.9% (inactive) | 1.2% (inactive) | 104% | -25% (inactive) | 110% | -0.436 (inactive) | 3.4e-05 (inactive) | 0.00497 (inactive) | inactive | -11.9% (inactive) | -21.5% (inactive) |
| CCOC(=O)c1ccc2[nH]c3c(c2c1)CCCCC3=O | 681 | -11% (inactive) | -12.9% (inactive) | 106% | 32% (inactive) | 96.5% | -0.389 (inactive) | -5.3e-05 (inactive) | 0.00399 (inactive) | inactive | -36.8% (inactive) | -77.8% (inactive) |
| CSc1ccc(-c2cc(=O)c3ccccc3o2)cc1 | 620 | -10.5% (inactive) | -54.9% (inactive) | 8.7% | -108% (inactive) | 139% | -0.00698 (active) | 1.2e-05 (inactive) | 0.00442 (inactive) | inactive | -21% (inactive) | -41.6% (inactive) |
| Cc1ccc2c(c1C)NC(C(=O)O)C1CC=CC21 (centres undefined) | 371 | 1.6% (inactive) | -10.5% (inactive) | 77.6% | -11.4% (inactive) | 114% | -0.373 (inactive) | -2.5e-05 (inactive) | 0.00434 (inactive) | inactive | 13.7% (inactive) | 18.5% (inactive) |
| N#CCC(=O)Nc1ncn(Cc2ccccc2Cl)n1 | 273 | -2.5% (inactive) | -6% (inactive) | 87.3% | -51.5% (inactive) | 105% | -0.456 (inactive) | 1.5e-06 (inactive) | 0.00405 (inactive) | inactive | -5.79% (inactive) | 4.42% (inactive) |
| O=C(NCCCN1CCN(Cc2ccccc2)CC1)C1CCN(c2nnc(-n3cccc3)s2)CC1 | 336 | -11.8% (inactive) | -22.5% (inactive) | 103% | -119% (inactive) | 126% | -0.393 (inactive) | -5e-05 (inactive) | 0.00457 (inactive) | inactive | -19.7% (inactive) | -72% (inactive) |
| O=C(COc1ccc(S(=O)(=O)NC2CCCCC2)cc1)NCc1ccccn1 | 400 | -5.1% (inactive) | -2.7% (inactive) | 101% | -8.3% (inactive) | 107% | -0.401 (inactive) | -1.8e-06 (inactive) | 0.00588 (inactive) | inactive | -5.78% (inactive) | 1.29% (inactive) |
| Cn1nc(C(C)(C)C)cc1C(=O)NCc1ccc(N2CCCC2=O)cc1 | 651 | -10.6% (inactive) | -12.4% (inactive) | 70.7% | -11.3% (inactive) | 107% | -0.456 (inactive) | -9.7e-05 (inactive) | 0.00425 (inactive) | inactive; toxic | 9.24% (inactive) | -37.1% (inactive) |
| COC(=O)C1=C(C)N(Cc2ccco2)C(=O)C1 | 302 | 0.7% (inactive) | 26.2% (inactive) | 99.6% | -12.5% (inactive) | 101% | -0.42 (inactive) | -3.5e-05 (inactive) | 0.00527 (inactive) | inactive | 8.55% (inactive) | 8.79% (inactive) |
| COCCNC(=O)NC(=O)COC(=O)Cc1ccc2c(c1)OCCO2 | 376 | 5.1% (inactive) | -11.9% (inactive) | 109% | -127% (inactive) | 110% | -0.418 (inactive) | -6.4e-05 (inactive) | 0.00538 (inactive) | inactive | 17% (inactive) | 16.3% (inactive) |
| Cc1ccc(-c2nn(-c3ccccc3)cc2/C=C(\C#N)c2cccc(C#N)c2)o1 | 264 | -9.3% (inactive) | -10% (inactive) | 97.5% | 3.9% (inactive) | 84.1% | -0.273 (inactive) | -2.6e-05 (inactive) | 0.0087 (active) | inactive | 13.8% (inactive) | 5.01% (inactive) |
| Cc1nc2cc(NC(=O)N3c4ccccc4CC3C)ccc2o1 (centres undefined) | 574 | -2.2% (inactive) | 7.4% (inactive) | 56.2% | -10.4% (inactive) | 96.8% | -0.394 (inactive) | -5.4e-05 (inactive) | 0.00476 (inactive) | inactive | 1.7% (inactive) | -4% (inactive) |
| Cc1ccc(CN2C(=O)CCC2C(=O)NCCCN2CCCC(C)C2)cc1 (centres undefined) | 436 | 6.9% (inactive) | -3.9% (inactive) | 106% | -43.5% (inactive) | 129% | -0.434 (inactive) | -2.5e-05 (inactive) | 0.0056 (inactive) | inactive | -5.02% (inactive) | 4.05% (inactive) |
| O=C(O)c1ccc(S(=O)(=O)Cc2ccccc2)cc1 | 422 | 11.4% (inactive) | 3% (inactive) | 88.3% | -81.2% (inactive) | 113% | -0.421 (inactive) | 7.6e-07 (inactive) | 0.00596 (inactive) | inactive | 16.7% (inactive) | 11.3% (inactive) |
| CCOC(=O)CSc1nc2sc(C)c(C)c2c(=O)[nH]1 | 419 | 1.6% (inactive) | -20% (inactive) | 104% | -75.6% (inactive) | 102% | -0.38 (inactive) | -5e-06 (inactive) | 0.00685 (inactive) | inactive | 8.58% (inactive) | 9.53% (inactive) |
| COCCn1nnnc1SCC(=O)N1CCCCC1 | 344 | 1.6% (inactive) | 4.1% (inactive) | 102% | 6.2% (inactive) | 121% | -0.49 (inactive) | -9.6e-06 (inactive) | 0.00458 (inactive) | inactive | 17.3% (inactive) | 14% (inactive) |
| COC(=O)Nc1sccc1C(=O)Nc1sccc1C(=O)OC | 330 | -0.2% (inactive) | 23.3% (inactive) | 96.8% | 17.9% (inactive) | 95.9% | -0.431 (inactive) | -3.4e-05 (inactive) | 0.00336 (inactive) | inactive | 1.3% (inactive) | -4.09% (inactive) |
| COc1ccc(Br)cc1-c1noc(-c2ccccc2)n1 | 357 | 3% (inactive) | -25.4% (inactive) | 102% | -51.1% (inactive) | 109% | -0.371 (inactive) | -6.1e-05 (inactive) | 0.00662 (inactive) | inactive | 13.4% (inactive) | 99.2% (active) |
| O=C(Nc1ccncc1)c1cc2ccccc2o1 | 165 | 2.1% (inactive) | 35.8% (inactive) | 101% | -106% (inactive) | 140% | -0.382 (inactive) | -4.4e-05 (inactive) | 0.00527 (inactive) | inactive; toxic | -36.5% (inactive) | -115% (inactive) |
| COc1ccccc1N1CCN(C(=O)C2CCN(S(=O)(=O)c3ccc(F)cc3)CC2)CC1 | 676 | 11.9% (inactive) | 6.6% (inactive) | 108% | -23.6% (inactive) | 96.3% | -0.415 (inactive) | -2.3e-05 (inactive) | 0.00451 (inactive) | inactive | -6.92% (inactive) | -9.69% (inactive) |
| CCOc1ccc(NC(=O)COC(=O)Cn2cnnn2)cc1OCC | 373 | -19.6% (inactive) | 11.4% (inactive) | 57.8% | 33.9% (inactive) | 72.6% | -0.468 (inactive) | -2.6e-05 (inactive) | 0.00481 (inactive) | inactive | 10.8% (inactive) | 9.82% (inactive) |
| O=C(CSc1nnc(-c2ccco2)n1CC1CCCO1)N1CCCCC1 (centres undefined) | 375 | 1.4% (inactive) | 9.7% (inactive) | 102% | -41% (inactive) | 107% | -0.378 (inactive) | -6.2e-05 (inactive) | 0.00431 (inactive) | inactive | 13.1% (inactive) | 11.6% (inactive) |

Source: PubChem BioAssay
